Among all 360,000 compounds or so, about 5,400 (1.5%) were called active.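 The calls were made as follows: active = inhibition above a per-plate cutoff, the mean inhibition of test compounds on that plate plus 3 SD (cut at about 49% in these data); inactive = the rest.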 The sample as a whole holds a higher share of actives than the screen did.
Target: Trace amine-associated receptor 1 (Homo sapiens) (UniProt Q96RJ0)
Assay: blockers of beta-PEA-driven TAAR1 calcium signal – Fluo-8 calcium fluorescence, CHO RD-HGA16 cells, primary screen (AID 624466);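 also: 0% = DMSO plus EC80 beta-PEA response and 100% = DMSO alone without agonist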
Details: CHO RD-HGA16 TAAR1, Fluo-8 calcium fluorescence, antagonist; at 3 µM; active compounds read high
Outline: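 Assay system: RD-HGA16 CHO cells with stable hTAAR1 and Gα16 / Reagent: EC80 β-phenethylamine stimulus / Doses: 3 µM, single point / Timing: dye loading 75 min at 37 °C, then 30 min room temperature / Measured by: Fluo-8 intracellular calcium dye fluorescence, real-time kinetic reads / Controls: vehicle wells and EC80 agonist wells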

Sequence of Trace amine-associated receptor 1 (Homo sapiens) (Q96RJ0 whole entry, looked up): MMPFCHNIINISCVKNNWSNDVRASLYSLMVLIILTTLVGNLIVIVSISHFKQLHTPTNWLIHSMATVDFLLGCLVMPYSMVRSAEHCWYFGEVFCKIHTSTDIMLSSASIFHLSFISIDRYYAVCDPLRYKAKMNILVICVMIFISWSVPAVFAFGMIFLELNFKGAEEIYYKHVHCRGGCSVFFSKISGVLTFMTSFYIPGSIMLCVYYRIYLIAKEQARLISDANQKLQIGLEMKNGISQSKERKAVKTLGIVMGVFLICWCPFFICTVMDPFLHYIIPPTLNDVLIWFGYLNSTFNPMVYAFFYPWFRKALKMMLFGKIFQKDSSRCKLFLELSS

Row | SMILES | inhibition
1 | COc1ccc(CCNC(=O)c2nnc(CS(=O)(=O)c3ccccc3)o2)cc1OC | -2.06% (inactive)
2 | C=CCC[C@@H](Cc1ccc(F)cc1)C(=O)O[C@H](CNC(=O)[C@H](CC=C)CC(=O)N(CCO)Cc1ccccc1)c1ccccc1 | 75.5% (active)
3 | C[C@H]1CN([C@@H](C)CO)C(=O)CCCn2nncc2CO[C@@H]1CN(C)C(=O)Nc1ccc(N2CCN(C)CC2)cc1 | 5.42% (inactive)
4 | CC1Cc2[nH][nH]c(=O)c2C(C2CCCC2)O1 (stereo unspecified) | 2.81% (inactive)
5 | COC(=O)[C@]12CCCCC=C1N(Cc1ccc3c(c1)OCO3)C(=O)[C@H](CC(=O)N1CCOCC1)C2 | 2.33% (inactive)
6 | Cc1cccc(S(=O)(=O)CC(=O)Nc2nc(-c3ccccc3)cs2)c1 | 53.8% (active)
7 | CS(=O)(=O)N1CCc2cc(C(=O)Nc3ccccc3Br)ccc21 | 23.9% (inactive)
8 | CC(NC(=O)c1ccccc1SCC(=O)N1CCCC1)c1ccccc1 (stereo unspecified) | -4.95% (inactive)
9 | COc1ccc(C(C(=O)NCc2ccccc2)N(Cc2cccs2)C(=O)c2cnccn2)cc1 (stereo unspecified) | 53.3% (active)
10 | COc1cc2ccccc2cc1C(=O)Nc1ccc(NC(=O)c2cccs2)cc1 | 58.9% (active)
11 | O=C(NCCCn1ccnc1)c1cc2c(s1)CCCC2 | -26.6% (inactive)
12 | CCCCNC(=O)C[C@@H]1C[C@@]2(C(=O)OC)CC(C)(C)CC=C2N(Cc2ccco2)C1=O | -0.44% (inactive)
13 | CC(c1ccccc1)n1c(NCCCn2ccnc2)nc2c1c(=O)[nH]c(=O)n2C (stereo unspecified) | 10.8% (inactive)
14 | C/C(=N\Nc1nc(Nc2ccccc2)nc(N2CCOCC2)n1)c1cccs1 | 9.62% (inactive)
15 | C=CCn1c(SCc2cccc(F)c2)nc2cc(C(=O)N3CCC(C(N)=O)CC3)ccc2c1=O | 62.7% (active)
16 | CCc1ccc2oc(-c3ccc(N)cc3)nc2c1 | 8.65% (inactive)
17 | COC(=O)c1ccc(CN2C(=O)[C@]3(OCCC=C[C@H]3C)c3c(Br)cccc32)cc1 | -17.5% (inactive)
18 | COc1cccc(CNC(=O)[C@H]2CCCN2C(=O)[C@H]2CCCN2C(=O)c2cc(F)cc(F)c2)c1 | 4.19% (inactive)
19 | CCOC(=O)N1CCN(C(=O)C[C@@H]2C[C@@]3(C(=O)OC)CC(C)(C)CC=C3N(Cc3ccco3)C2=O)CC1 | -19% (inactive)
20 | CCS(=O)(=O)c1ccc(-c2cccc(NC(=O)c3ccc(Br)o3)c2)nn1 | 13.4% (inactive)
21 | O=S(=O)(NCCc1ccccn1)c1cc(Cl)cc(Cl)c1O | -19.9% (inactive)
22 | CC(C)(C)NC(=O)C(CCc1ccccc1)n1c(=O)c(-c2ccccc2)nc2ccccc21 (stereo unspecified) | -53.9% (inactive)

Row | SMILES | inhibition
23 | CCOC(=O)C1C(c2ccc(OC)c(OC)c2)c2c([nH][nH]c2=O)CC1(C)O (stereo unspecified) | 56.8% (active)
24 | CN1C(=O)C(Br)(Br)CC1c1cccnc1 (stereo unspecified) | -9.8% (inactive)
25 | CC(=O)N1Cc2cc(C(=O)NCc3cccc(F)c3)nc(-c3cccc(C4=CCCC4)c3)c2[C@H]1CCO | -5.18% (inactive)
26 | O=[N+]([O-])c1ccc(N/N=C/c2ccccc2)cc1 | 61.6% (active)
27 | O=C(Nc1ccccc1)N1CCN(C2c3ccccc3-c3ccccc32)CC1 | 3.75% (inactive)
28 | O=C(C(=O)N1CCN(c2ccccc2)CC1)c1ccc2c(c1)OCO2 | -15% (inactive)
29 | O=C(NC1CC1)C1=C[C@H](c2c[nH]c3ccccc23)C[C@H](OCc2ccc(CO)cc2)O1 | -9.17% (inactive)
30 | COc1ccc2sc(-c3ccc(S(C)(=O)=O)cc3)c(-c3ccc(C(N)=O)cc3)c2c1 | 50.5% (active)
31 | CCOc1ccc(C(=O)NC(=S)Nc2ccc(N3CCOCC3)c(Cl)c2)cc1[N+](=O)[O-] | 51.3% (active)
32 | O=C(Nc1ccccc1)c1nnsc1S(=O)(=O)c1ccc(Cl)cc1 | 59.8% (active)
33 | CC(=O)Nc1ccc(N2CCOCC2)c(C(=O)Nc2cccc(C)c2)c1 | -5.97% (inactive)
34 | Cc1cccc(C)c1NC(=O)C(c1cccc(F)c1)N1CCN(C)CC1 (stereo unspecified) | -12.4% (inactive)
35 | COC1(C2=NCCN2)COc2ccccc2O1 (stereo unspecified) | -15.3% (inactive)
36 | CCN(CC(=O)NCc1ccco1)S(=O)(=O)c1ccc(F)cc1 | -11.9% (inactive)
37 | COc1ccc(SSc2ccc(OC)cc2C(=O)O)c(C(=O)O)c1 | -9.02% (inactive)
38 | CSCCC(NC(=O)COc1ccccc1)C(=O)OCc1ccc(Cl)cc1 (stereo unspecified) | 22.9% (inactive)
39 | CSc1ncccc1C(=O)N1CCCC(Nc2ccc(F)c(F)c2)C1 (stereo unspecified) | 4.84% (inactive)
40 | CCc1cccc(CC)c1N1C(=O)CC(Sc2ccccc2N)C1=O (stereo unspecified) | -2.71% (inactive)
41 | O=C(NNS(=O)(=O)c1ccc(F)cc1)C1CCCCC1 | -20.9% (inactive)
42 | O=C1C(Sc2cccc(F)c2)=C[C@@]2(O)CC[C@@H](O)[C@]1(Sc1cccc(F)c1)[C@H]2O | 1.99% (inactive)
43 | COc1ccc(Nc2ncc(C(=O)N3CCN(c4ccccc4OC)CC3)c3ccccc23)cc1 | 49.5% (active)
44 | c1ccc(C(=NNc2nc3ccccc3s2)c2ccccn2)cc1 | 53.9% (active)

Row | SMILES | inhibition
45 | COc1ccc(OCC(O)CNC(=O)Nc2ccc(Cl)cc2)cc1 (stereo unspecified) | 12.9% (inactive)
46 | CC(=O)Oc1ccc(Cn2c(C)c(C(=O)NCc3ccc(C#N)cc3)sc2=O)cc1 | 85.1% (active)
47 | COc1ccccc1N1CCN(C(=O)Cn2nnc(-c3cccs3)n2)CC1 | 2.09% (inactive)
48 | CCC(c1nnnn1-c1ccc2c(c1)OCCO2)N1CCN(c2ccc(C(F)(F)F)cn2)CC1 (stereo unspecified) | 24.4% (inactive)
49 | O=C1C(=O)N(CCCN2CCOCC2)C(c2ccc([N+](=O)[O-])cc2)/C1=C(\O)c1ccc2c(c1)OCCO2 (stereo unspecified) | 6.85% (inactive)
50 | CC(=O)Nc1ccc(NC(=O)CCN2C(=O)C3CC=CCC3C2=O)cc1 (stereo unspecified) | -7.1% (inactive)
51 | COc1cc(OC)cc(C(=O)OCC(=O)Nc2sccc2C(N)=O)c1 | 63% (active)
52 | O=C(N/N=C/c1ccc(OC(=O)c2ccccc2Cl)cc1)c1ccc(O)cc1 | 68.9% (active)
53 | COc1cccc(C=CC(=O)C=CC=Cc2ccccc2)c1 | -24.3% (inactive)
54 | Cc1cc(C(=O)N2CCN(c3ccccn3)CC2)c(C)o1 | 1.13% (inactive)
55 | CCOc1ncccc1C(=O)OCC(=O)c1c[nH]c2ccccc12 | 42% (inactive)
56 | CCCCNC(=O)Nc1c(C)cc(SC#N)cc1C | 7.39% (inactive)
57 | CCc1c(-c2ccccc2OC)ncn1CCc1ccccc1OC | 14.3% (inactive)
58 | Cc1cc(OCC(=O)NC2CCN(C)CC2)ccc1[N+](=O)[O-] | -21.6% (inactive)
59 | Cc1ccc(C)c(N2CCN(C(=O)CCCn3c(=O)c4cccn4c4cccnc43)CC2)c1 | 26% (inactive)
60 | Cc1c(NC(=O)c2cc(-c3ccc(Cl)s3)nc3ccccc23)c(=O)n(-c2ccccc2)n1C | 23.5% (inactive)
61 | C[C@H](O)[C@@H]1CN2CCc3ccc(-c4ccc5c(c4)OCO5)cc3[C@@H]2C[C@@H]1N(C)C(=O)C1CCCCC1 | -24.1% (inactive)
62 | COCc1cc(=O)[nH]c(SC)n1 | -6.85% (inactive)
63 | CCOc1cc(-c2nc3cc(C)ccn3c2NCC2CCCO2)ccc1O (stereo unspecified) | 24.7% (inactive)
64 | COCCCn1cc(CN2CC(N(C)C)CS2(=O)=O)nn1 (stereo unspecified) | -29.3% (inactive)
65 | C=CCC[C@@H](Cc1ccc(F)cc1)C(=O)OC[C@@H](C)NC(=O)[C@H](CC=C)CC(=O)N(CCO)Cc1ccccc1 | 46.1% (inactive)
66 | CCOC(=O)[C@]12CCCC=C1N(Cc1ccc3c(c1)OCO3)C(=O)[C@H](CC(=O)N1CCN(C(=O)c3ccco3)CC1)C2 | -4.35% (inactive)

Row | SMILES | inhibition
67 | COC(=O)c1ccc2c(c1)S(=O)(=O)NC2C (stereo unspecified) | 4.99% (inactive)
68 | O=C(CN1CCN(c2ccc(O)cc2)CC1)NC1CCCc2ccccc21 (stereo unspecified) | -0.58% (inactive)
69 | O=C(NCc1ccccc1)[C@@H]1CCCN1C(=O)[C@H]1CCCN1C(=O)c1cccc(Cl)c1 | -3.29% (inactive)
70 | COc1ccc(C(=O)Nc2ccc(C(=O)NCC3CCCO3)cc2)c(OC)c1OC (stereo unspecified) | -23% (inactive)
71 | O=C(NC1CCCC1)C1c2ccccc2OCC(=O)N1CC(F)(F)F (stereo unspecified) | 4.73% (inactive)
72 | CCCCNC(=O)CCn1nc(-c2ccc(Cl)cc2)ccc1=O | -14.1% (inactive)
73 | CC1(C(=O)Nc2ccc3c(c2)OCCO3)CSCC(=O)N1CCOc1ccccc1 (stereo unspecified) | -7.49% (inactive)
74 | COc1ccc(N2CCN(C(=O)COC(=O)c3cccc(S(=O)(=O)Nc4ccccc4OC)c3)CC2)cc1 | 21.7% (inactive)
75 | COc1ccc(CC(=O)Nc2c(C(N)=O)oc3ccccc23)cc1 | 62.3% (active)
76 | c1ccc(Cn2nnc3c(NCC4CC4)ncnc32)cc1 | -5.34% (inactive)
77 | CCN(CC)CCCC(C)n1c2nc(=O)[nH]c(=O)c-2nc2cc(Cl)ccc21 (stereo unspecified) | 72% (active)
78 | COC(=O)c1ccc(C2NC(=O)NC(C)=C2C(=O)N(C)C)cc1 (stereo unspecified) | -4.25% (inactive)
79 | CC(C)(C)C1CCC(=O)N2CCC[C@]2(c2ccccc2)C1 (stereo partly specified) | -2.31% (inactive)
80 | COc1ccc(OC)c(C(=O)NC2CCCc3c2cnn3-c2cc(C)cc(C)c2)c1 (stereo unspecified) | -17.8% (inactive)
81 | CCOC(=O)c1cc2cc(OC)ccc2n1C1CCN(C)CC1 | -4.73% (inactive)
82 | O=C(Nc1ccc(Br)cc1)C1CCC(=O)N1Cc1ccccc1Cl (stereo unspecified) | 11.4% (inactive)
83 | O=C(N/N=C/c1ccc(OCC2COCCO2)cc1)c1ccc(Br)cc1 (stereo unspecified) | 18.2% (inactive)
84 | O=C(O)c1ccc(-n2cccc2)cc1O | 6.36% (inactive)
85 | Cc1nn(-c2ccccc2)c(C)c1NC(=O)CCl | -8.39% (inactive)
86 | COc1ccc(Cl)cc1NC(=O)CN(C)C(=O)c1ccc2n[nH]nc2c1 | -6.92% (inactive)
